The structures appear in SMILES notation. Activity calls are given as the source filed them.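 Rule for the calls, unless noted: active = potentiation averaged over duplicate wells exceeding buffer-only control mean by more than 3 SD; inactive = the rest.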

In PubChem BioAssay one finds outcome, activation and potentiation data, which are given here for 30 compounds.

A short description of experiment [1]: thallium flux activation in parental CHO cells, counter-screen for KCNQ1 potentiator project (AID 493006;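 active = duplicate-averaged activation above buffer control mean plus 5 SD of those controls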). The conditions noted are these: parental CHO-K1 cells, FluxOR thallium flux, at 10 µM; active compounds read high. The method, boiled down: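 Test system: parental CHO-K1 cells, FluxOR dye-loaded / Probe or stimulus: potassium plus thallium depolarizing stimulus, 5x stock 12.5 mM K2SO4, Tl2SO4 / Timing: overnight 37 °C plating, 90 min dye, 20 min dark compound / Measured by: kinetic thallium-flux fluorescence / Read-out: max-minus-min fluorescence over baseline, percent of buffer-to-R-L3 span / Benchmarks: buffer and R-L3 controls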
(A counterscreen serves to expose hits that act by an unwanted route or on another target.)

The target in experiment [2] is Potassium voltage-gated channel subfamily KQT member 1 (Homo sapiens) (UniProt P51787). Briefly: KCNQ1 potassium channel potentiators, confirmation, FluxOR thallium flux, CHO cells, duplicates (AID 493007).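 For outcome: cells depolarized by a potassium plus thallium sulfate stimulus after compound.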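 For potentiation: 0% = buffer-only wells and 100% = R-L3 activator control.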 The conditions noted are these: KCNQ1 cell line, FluxOR thallium flux fluorescence, at 10 µM; active compounds read high, % of reference activator effect, buffer zero. The method, boiled down: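 Assay system: CHO cells carrying KCNQ1 | Controls: Buffer and R-L3 controls | Schedule: FluxOR dye loading 90 min, compound exposure 20 min, room temperature | Read-out: Baseline-normalized fluorescence change, percent of buffer-to-R-L3 range | Replicates: Each compound tested in duplicate | Technique: Kinetic thallium influx fluorescence with FluxOR dye, 10 s baseline, 110 s post-stimulus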
Sequence of Potassium voltage-gated channel subfamily KQT member 1 (Homo sapiens) (P51787 whole entry, looked up): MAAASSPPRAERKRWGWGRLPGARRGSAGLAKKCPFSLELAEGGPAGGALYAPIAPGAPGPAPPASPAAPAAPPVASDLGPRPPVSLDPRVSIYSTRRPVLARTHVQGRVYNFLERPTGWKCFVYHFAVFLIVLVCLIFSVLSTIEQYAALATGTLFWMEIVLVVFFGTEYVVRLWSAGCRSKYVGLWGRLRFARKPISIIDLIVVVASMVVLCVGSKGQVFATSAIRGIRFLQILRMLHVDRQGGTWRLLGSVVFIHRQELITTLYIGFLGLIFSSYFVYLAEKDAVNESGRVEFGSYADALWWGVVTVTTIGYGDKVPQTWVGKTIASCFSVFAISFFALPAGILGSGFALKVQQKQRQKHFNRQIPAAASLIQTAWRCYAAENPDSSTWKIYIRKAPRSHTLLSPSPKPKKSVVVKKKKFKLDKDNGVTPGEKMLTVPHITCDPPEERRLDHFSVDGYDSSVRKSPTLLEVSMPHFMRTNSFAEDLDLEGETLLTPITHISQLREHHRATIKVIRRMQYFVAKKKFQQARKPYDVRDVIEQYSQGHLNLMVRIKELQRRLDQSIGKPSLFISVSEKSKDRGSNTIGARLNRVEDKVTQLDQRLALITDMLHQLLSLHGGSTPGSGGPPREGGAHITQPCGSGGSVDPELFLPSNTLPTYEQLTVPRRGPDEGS

In experiment [3] the target is Potassium voltage-gated channel subfamily KQT member 2 (Rattus norvegicus) (UniProt O88943). Briefly: rat KCNQ2 channel potentiation, selectivity assay for KCNQ1 potentiator project, KCNQ2-CHO-K1 cells (AID 493009;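 active = mean duplicate potentiation above the buffer control mean plus 5 SD of buffer wells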;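 note: assay conditions were tuned for KCNQ1 rather than KCNQ2 modulators; signal is max minus min fluorescence divided by baseline after thallium stimulus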). To be noted: FluxOR thallium flux fluorescence, at 10 µM; active compounds read high, scaled: buffer 0, activator control 100.
Sequence of Potassium voltage-gated channel subfamily KQT member 2 (Rattus norvegicus) (O88943 whole entry, looked up): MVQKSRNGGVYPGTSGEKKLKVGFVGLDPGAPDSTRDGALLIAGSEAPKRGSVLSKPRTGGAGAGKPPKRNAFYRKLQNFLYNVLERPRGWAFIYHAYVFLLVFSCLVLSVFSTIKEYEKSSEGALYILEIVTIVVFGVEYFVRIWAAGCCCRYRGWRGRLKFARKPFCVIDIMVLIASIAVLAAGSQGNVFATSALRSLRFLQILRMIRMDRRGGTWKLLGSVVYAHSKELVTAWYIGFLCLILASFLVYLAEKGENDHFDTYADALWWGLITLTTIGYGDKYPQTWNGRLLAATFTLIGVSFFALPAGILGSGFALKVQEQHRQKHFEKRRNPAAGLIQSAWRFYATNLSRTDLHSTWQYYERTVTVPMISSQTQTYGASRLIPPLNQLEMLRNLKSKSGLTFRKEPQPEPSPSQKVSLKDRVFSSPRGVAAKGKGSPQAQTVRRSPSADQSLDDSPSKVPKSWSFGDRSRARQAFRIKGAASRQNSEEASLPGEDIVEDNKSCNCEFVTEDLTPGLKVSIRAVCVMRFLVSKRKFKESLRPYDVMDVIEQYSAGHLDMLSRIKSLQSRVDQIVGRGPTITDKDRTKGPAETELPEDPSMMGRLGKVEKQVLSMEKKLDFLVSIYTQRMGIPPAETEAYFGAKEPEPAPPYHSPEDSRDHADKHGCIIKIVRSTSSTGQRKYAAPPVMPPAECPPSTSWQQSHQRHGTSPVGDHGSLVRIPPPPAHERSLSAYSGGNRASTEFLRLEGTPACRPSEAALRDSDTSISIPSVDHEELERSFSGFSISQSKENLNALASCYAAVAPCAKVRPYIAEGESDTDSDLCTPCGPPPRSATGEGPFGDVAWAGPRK
Experiment [4] addresses Potassium voltage-gated channel subfamily KQT member 1 (Homo sapiens) (UniProt P51787). Kind of experiment: KCNQ1 channel current potentiators, confirmation, orthogonal assay for KCNQ1 potentiator project, IonWorks patch clamp, KCNQ1-CHO cells (AID 493184;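 active = current rise at least 3 SD above the untreated control mean in each of two repeat wells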). To be noted: automated patch clamp current, at 10 µM; active compounds read high. The method, boiled down: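 Material: KCNQ1-expressing CHO cells; doses: 10 µM final, single point; probe or stimulus: voltage step from -90 mV holding to +40 mV, 2,000 ms; signal: automated voltage clamp, amphotericin B perforated patch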
(In general: The patch-clamp technique gives a direct electrical read-out from membranes.)

As for `COc1ccccc1CNC(=O)COC(=O)c1nccnc1N`, the result in experiment [1], in experiment [2], in experiment [3] and in experiment [4] was inactive.
On to `CCCc1c(C)[nH]c2ccc(NC(C)=O)cc2c1=O`, for which the outcome in experiment [1], in experiment [2], in experiment [3] and in experiment [4] was inactive.
Regarding `Cc1ccccc1C(=O)Nc1nc(=S)ss1`, in experiment [1], the activation is 250% (active). Moreover, the potentiation in experiment [2] is 72% (active); in experiment [3], 267% (active). Also, the result in experiment [4] was inactive.
For `Cc1cc(Nc2cc(N3CCN(C)CC3)nc(Sc3ccc(NC(=O)C4CC4)cc3)n2)n[nH]1`, in that order: 140% (active), 30% (active), 144% (active) and “inactive”.
`O=C(NC(=S)Nc1ccccc1Cl)c1ccco1`: the activation in experiment [1] was 140% (active). Further, the outcome in experiment [2] and in experiment [4] was inactive. Moreover, in experiment [3], the potentiation was 146% (active).
Turning to `CCCn1c(=S)[nH]c2ccccc2c1=O`, in experiment [1], the activation is 153% (active). The figures for the potentiation in experiment [2] and in experiment [3] were 18.5% (active) and 168% (active), respectively. For the same compound, the result in experiment [4] was inactive.
On to `COc1cccc(CNC(=O)C2CCN(S(=O)(=O)c3ccc(-n4cnnn4)cc3)CC2)c1`, for which the outcome in experiment [1], in experiment [2], in experiment [3] and in experiment [4] was inactive.
With `COc1ccc(C(=O)NNC(=O)C(=O)Nc2ccc(C)cc2)cc1`, the activation in experiment [1] was 254% (active). For the same compound, the values for the potentiation in experiment [2] and in experiment [3] were 123% (active) and 380% (active), respectively. Moreover, in experiment [4], the outcome was inactive.
As for `Cn1ncc2c(O/N=C(\N)c3ccc(C(F)(F)F)cc3)ncnc21`, the result in experiment [1], in experiment [2], in experiment [3] and in experiment [4] was inactive.
Regarding `COc1ccc(NC(=O)CC2C(=O)NCCN2C(=O)Nc2ccc(C(F)(F)F)cc2)cc1` (stereo not given), the result in experiment [1], in experiment [2], in experiment [3] and in experiment [4] was inactive.
Turning to `O=C(NC(=S)Nc1nc2ccccc2s1)c1ccco1`, the activation in experiment [1] is 183% (active). In addition, the potentiation was 31% (active) in experiment [2] and 172% (active) in experiment [3]. Also, in experiment [4], the result was inactive.
Consider `COCCN1CCCC(CNCc2cn(C)nc2-c2ccc(Oc3ccccc3)cc2)C1` (stereo not given), for which the result in experiment [1], in experiment [2], in experiment [3] and in experiment [4] was inactive.
For `Cc1ccc(C(=O)Sc2cccccc2=O)cc1`, the activation in experiment [1] is 230% (active). The potentiation in experiment [2] is 37.5% (active); in experiment [3] it was 228% (active). The result in experiment [4] was inactive.
As for `CCC1(c2ccccc2)NC(=O)N(CC(=O)Nc2ccccc2C(=O)N2CCCCC2)C1=O` (stereo not given), the result in experiment [1], in experiment [2], in experiment [3] and in experiment [4] was inactive.
For `Cc1nn(C)c(C(=O)NC(=S)Nc2ccccc2Br)c1Cl`, the activation in experiment [1] was 232% (active). Also, the potentiation in experiment [2] was 96% (active); in experiment [3], 254% (active). For the same compound, the result in experiment [4] was inactive.
Take `COC(=O)c1sc(-c2ccccc2)cc1NC(=O)C1CC1`: the result in experiment [1], in experiment [2], in experiment [3] and in experiment [4] was inactive.
`COC(=O)c1sc(NC(=S)NC(=O)c2ccc(C)cc2)nc1C`: the activation in experiment [1] was 172% (active). Further, the values for the potentiation in experiment [2] and in experiment [3] were 50.5% (active) and 188% (active), respectively. Further, the outcome in experiment [4] was inactive.
`Fc1ccc2nc(Nc3nc4c(F)cc(F)cc4s3)sc2c1`: the activation in experiment [1] is 165% (active). Besides, the results for the potentiation in experiment [2] and in experiment [3] were 74% (active) and 210% (active), respectively. For the same compound, the result in experiment [4] was inactive.
For the compound `CC(=O)c1c(N)[nH]c(-c2ccccc2)nc1=S`, the result in experiment [1], in experiment [2], in experiment [3] and in experiment [4] was inactive.
With `Cc1cc([N+](=O)[O-])ccc1-c1ccc(C2Nc3ccccc3C(=O)N2O)o1` (stereo not given), in experiment [1], the activation was 174% (active). The potentiation in experiment [2] is 18.5% (active); in experiment [3] it was 158% (active). Further, the outcome in experiment [4] was inactive.
With `CCCn1c(NC(=O)CN2C(=O)NC3(CCCC3)C2=O)nc2ccccc21`, the outcome in experiment [1], in experiment [2], in experiment [3] and in experiment [4] was inactive.
Regarding `CCC(/C=N/NC(=O)C1COc2ccccc2O1)CC` (stereo not given), the outcome in experiment [1], in experiment [2], in experiment [3] and in experiment [4] was inactive.
Consider `CC1CCN(C(=S)NC(=O)c2cccc([N+](=O)[O-])c2)CC1`, for which, in experiment [1], the activation was 207% (active). Further, the potentiation in experiment [2] was 41.5% (active); in experiment [3] it was 189% (active). For the same compound, the result in experiment [4] was inactive.
On to `O=c1c2ccccc2[nH]c(=S)n1CCc1ccccc1`, for which the activation in experiment [1] was 159% (active). Moreover, the outcome in experiment [2], in experiment [3] and in experiment [4] was inactive.
For the compound `Nc1nc(N)c(N=Nc2ccc(C(=O)O)cc2)c(N)n1`, the outcome in experiment [1], in experiment [2], in experiment [3] and in experiment [4] was inactive.
For the compound `O=C(CC(=O)c1ccccc1O)c1cccc(F)c1`, the activation in experiment [1] is 164% (active). Also, the potentiation in experiment [2] is 50.5% (active); in experiment [3], 188% (active). In addition, in experiment [4], the outcome was inactive.
With `O=C(CNCC1CCCCC1)Nc1ccc(OC(F)(F)F)cc1`, the result in experiment [1], in experiment [2], in experiment [3] and in experiment [4] was inactive.
`O=C(Nc1nc(=O)c2ccccc2s1)c1ccc(Cl)cc1`: the activation in experiment [1] was 246% (active). Moreover, the potentiation in experiment [2] was 85.5% (active); in experiment [3] it was 242% (active). In experiment [4], the outcome was inactive.
For `O=c1cc(-c2ccccc2)cc(-c2ccccc2)n1O` the same measures were 254% (active), 87.5% (active), 322% (active) and “inactive”.
Take `COCCN(Cc1cc2cc3c(cc2nc1Cl)OCO3)C(=O)c1ccc(C)cc1`: the result in experiment [1], in experiment [2], in experiment [3] and in experiment [4] was inactive.
